Data set [1] relates to Pseudomonas aeruginosa. Kind of data set: Antibacterial activity against Pseudomonas aeruginosa ATCC 27853 measured after 18 hrs by dilution susceptibility test. The class given is functional. The procedure, abridged:
(§1)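 Broth dilution MIC for aerobic bacteria; compound dissolved in DMSO, serially diluted to 10 concentrations (0.25–128 μg/mL); gentamicin positive control; triplicate; six untreated media controls per plate; 35 °C for 18 h; MIC = lowest concentration preventing visible growth.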

Another data set has as its system Escherichia coli. Kind of data set: Antibacterial activity against Escherichia coli ATCC 25922 measured after 18 hrs by dilution susceptibility test. The class given is functional. The procedure, abridged: as §1
Data set [2] in a line: Metal chelating activity assessed as Fe3+-compound complex formation at 5 to 1280 uM after 3 hrs by chrome azural S assay. The procedure, abridged:
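Modified CAS assay: CTAB–CAS–Fe(III) reagent in MES buffer pH 5.6 mixed 1:1 with compound or deferoxamine mesylate in water, final concentrations 1.28 mM to 5 μM; incubated 37 °C, 3 h; colour change judged visually or absorbance change recorded.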

The test system of a further data set is Mus musculus. As to the kind of experiment: Toxicity in mouse at 80 to 160 mg/kg, ip administered as single dose. The class given is organism-based. The note with it: in vivo.
The test system of data set [3] is Pseudomonas aeruginosa. Kind of data set: Antibiofilm activity against Pseudomonas aeruginosa ATCC 27853 at 16 to 64 ug/ml in presence of gentamycin by crystal violet microtiter method. Format: functional, organism-based.
In data set [4] the test system is Pseudomonas aeruginosa. Kind of data set: Antibiofilm activity against Pseudomonas aeruginosa ATCC 27853 at 16 to 64 ug/ml by crystal violet microtiter method. The class given is functional, organism-based.
Data set [5] relates to Pseudomonas aeruginosa. As to the kind of experiment: Antibacterial activity against Pseudomonas aeruginosa ATCC 27853 infected in mouse assessed as reduction in bacterial load in thigh at 80 to 160 mg/kg, ip administered as single dose measured after 6 hrs by time kill assay. Format: functional, organism-based. The procedure, abridged: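 Neutropenic murine thigh infection with P. aeruginosa grown, subcultured and quantified in Mueller-Hinton broth/agar; single intraperitoneal dose (80 or 160 mg/kg) given 1 h after infection; groups of two treated and two untreated mice euthanized at 0–6 h post-dose; thigh CFU counted; mean and standard deviation from four thighs of two mice.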

Converted amounts (≈) assume the structure as drawn. The source made the active and inactive calls. The calls are words filed in the database; no cut-off is given here.

Consider GENTAMICIN, for which the MIC against Pseudomonas aeruginosa [1] and against Escherichia coli was 4 µg/mL in each case.

Regarding `CC(=O)N(O)CCCCCNC(=O)CCC(=O)N(O)CCCCCNC(=O)CCC(=O)N(O)CCCCCN`, the result in data set [2] was Active.

Regarding `C[C@@H]1CC(=O)N(O)CCCC[C@@H](NC(=O)CCC(=O)O)C(=O)O[C@H](C)CC(=O)N(O)CCCC[C@@H](NC(=O)CCC(=O)O)C(=O)O[C@H](C)CC(=O)N(O)CCCC[C@@H](NC(=O)CCC(=O)O)C(=O)O1`, the outcome (in data set [2]; with Pseudomonas aeruginosa [5]) was Active. Besides, the Activity result in the data set with Mus musculus is listed as “Non-Toxic”. Moreover, the outcome in the data set with Pseudomonas aeruginosa [3] and in the data set on Pseudomonas aeruginosa [4] was inactive. Besides, the MIC against Pseudomonas aeruginosa [1] (ATCC 27853, 18 h) came out at 64 µg/mL (≈ 64.6 µM); in the data set with Escherichia coli (ATCC 25922, 18 h), 64 µg/mL (≈ 64.6 µM).
